Experiments:
[1] = Phase 1 pharmacokinetics of ilorasertib in plasma; type: in vivo, human; conditions: for AUC(0-t) / half-life / AUC(0-inf): human, plasma, po; for half-life: 480 mg, t1/2, arm B, oral twice weekly
Outline: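 Arm A patients took oral test compound once weekly, in the morning, on days 1, 8 and 15 of 28-day cycles, at 10–690 mg. Plasma was sampled intensively up to 72 h after dosing on days 1 and 15. Noncompartmental analysis gave Cmax, Tmax, t½, AUCt and AUC∞, plus dose-normalized values. Results are summarized by dose level as mean ± SD, with individual values where N=1.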

[2] = test system: patients with hematologic malignancies; assay: Phase 1 safety and tolerability; type: in vivo
Outline: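 Four arms each ran 28-day cycles: oral once weekly (A), oral twice weekly (B), oral once weekly with IV/SC azacitidine on days 1–7 (C), and IV once weekly (D). Dose escalation followed a modified continual reassessment method, with MTD defined as a 30% DLT rate by logistic regression. Toxicity was graded continuously by CTCAE v4.0, with labs, ECG, MUGA/echocardiogram and vital signs monitored.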

[3] = test system: peripheral blood mononuclear cells; assay: Cell cycle analysis by flow cytometry; type: in vivo, human; conditions: arm A
Outline: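 Adults with hematologic malignancies received oral test compound once weekly on days 1, 8 and 15 of 28-day cycles, at doses from 10 to 690 mg. Blood for pharmacodynamics was drawn alongside pharmacokinetic samples. Peripheral blood mononuclear cells were analysed by flow cytometry for the percentage of cells with 2N, 4N or >4N DNA. Only patients with enough cycling cells at baseline were evaluable.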

[4] = test system: placental growth factor (PlGF); assay: Placental growth factor concentration, biomarker of VEGF receptor inhibition; type: in vivo, human; conditions: arm A
Outline: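 Arm A patients received oral test compound once weekly on days 1, 8 and 15 of 28-day cycles, at 10–690 mg. At designated time points after the first dose, blood for PlGF measurement was collected together with pharmacokinetic samples. The change from baseline in PlGF was assessed against dose.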

[5] = test system: patients with advanced hematologic malignancies; assay: Clinical response; type: in vivo, human
Outline: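 Patients received the test compound in one of four arms, each on a 28-day cycle. Arm A took it orally once weekly on days 1, 8 and 15, and arm B orally on days 1, 2, 8, 9, 15 and 16. Arm C added IV or SC azacitidine on days 1–7 to the once-weekly oral schedule. Arm D received it IV on days 1, 8 and 15. Response used revised International Working Group criteria, or NCCN guidelines for CML.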

Nc1ncc(-c2cnn(CCO)c2)c2scc(-c3ccc(NC(=O)Nc4cccc(F)c4)cc3)c12 [Ilorasertib]
AUC(0-t) ([1]; 440 mg): 13500 ± 7520 ng·h/mL
half-life ([1]; day 1, N=7): 14.9 ± 3.2 h
half-life ([1]; day 15, N=7): 15.3 ± 5.1 h
AUC(0-inf) ([1]; 540 mg): 6010 ± 1230 ng·h/mL
AUC(0-t) ([1]; 540 mg, AUC0–24, arm A, oral once weekly, first dose, N=3, mean ± SD): 5800 ± 1080 ng·h/mL
AUC(0-inf) ([1]; 640 mg): 20300 ± 15000 ng·h/mL
AUC(0-t) ([1]; 640 mg, AUC0–24, arm A, oral once weekly, first dose, N=6, mean ± SD): 19700 ± 14800 ng·h/mL
AUC(0-inf) ([1]; 690 mg): 8460 ng·h/mL
renal excretion of ilorasertib as the parent drug ([1]; in vivo): negligible
dose proportionality of Cmax and AUC∞ ([1]; oral, 80- to 690-mg dose range): generally dose proportional
patients reporting grade 3 or 4 adverse events ([2]; 42 of 52 patients): 80.8%
patients reporting at least 1 treatment-emergent adverse event ([2]; 51 of 52 patients): 98.1%
grade 3/4 adverse event: anemia ([2]; 52 patients, all arms): 13.5%
grade 3/4 adverse event: hypertension ([2]; 52 patients, all arms): 28.8%
grade 3/4 adverse event: hypokalemia ([2]; 52 patients, all arms): 15.4%
grade 3/4 adverse event: hypophosphatemia ([2]; 52 patients, all arms): 11.5%
grade 3 or 4 adverse events related to ilorasertib: hypertension ([2]; 52 patients, all arms): 17.3%
grade 3 or 4 adverse events related to ilorasertib: pancreatitis ([2]; 52 patients, all arms): 3.8%
grade 3 or 4 adverse events related to ilorasertib: proteinuria ([2]; 52 patients, all arms): 3.8%
Treatment-emergent adverse events, any grade: Anemia ([2]; all arms, N=52): 7 (13.5) n (%)
Treatment-emergent adverse events, any grade: Any event ([2]; all arms, N=52): 51 (98.1) n (%)
Treatment-emergent adverse events, any grade: Arthralgia ([2]; all arms, N=52): 8 (15.4) n (%)
Treatment-emergent adverse events, any grade: Bone pain ([2]; all arms, N=52): 8 (15.4) n (%)
Treatment-emergent adverse events, any grade: Decreased appetite ([2]; all arms, N=52): 8 (15.4 n (%)
Treatment-emergent adverse events, any grade: Diarrhea ([2]; all arms, N=52): 23 (44.2) n (%)
Treatment-emergent adverse events, any grade: Epistaxis ([2]; all arms, N=52): 7 (13.5) n (%)
Treatment-emergent adverse events, any grade: Fatigue ([2]; all arms, N=52): 11 (21.2) n (%)
Treatment-emergent adverse events, any grade: Headache ([2]; all arms, N=52): 8 (15.4) n (%)
Treatment-emergent adverse events, any grade: Hypertension ([2]; all arms, N=52): 17 (32.7) n (%)
Treatment-emergent adverse events, any grade: Hypokalemia ([2]; all arms, N=52): 18 (34.6) n (%)
Treatment-emergent adverse events, any grade: Hypomagnesemia ([2]; all arms, N=52): 10 (19.2) n (%)
Treatment-emergent adverse events, any grade: Hypophosphatemia ([2]; all arms, N=52): 9 (17.3) n (%)
Treatment-emergent adverse events, any grade: Nausea ([2]; all arms, N=52): 23 (44.2) n (%)
Treatment-emergent adverse events, any grade: Peripheral edema ([2]; all arms, N=52): 11 (21.2) n (%)
Treatment-emergent adverse events, any grade: Proteinuria ([2]; all arms, N=52): 19 (36.5) n (%)
Treatment-emergent adverse events, any grade: Pyrexia ([2]; all arms, N=52): 8 (15.4) n (%)
Treatment-emergent adverse events, any grade: Vomiting ([2]; all arms, N=52): 10 (19.2) n (%)
Treatment-emergent adverse events, grade 3/4: Acute renal failure ([2]; all arms, N=52): 3 (5.8) n (%)
Treatment-emergent adverse events, grade 3/4: Anemia ([2]; all arms, N=52): 7 (13.5) n (%)
Treatment-emergent adverse events, grade 3/4: Any grade 3/4 event ([2]; all arms, N=52): 42 (80.8) n (%)
Treatment-emergent adverse events, grade 3/4: Bacteremia ([2]; all arms, N=52): 3 (5.8) n (%)
Treatment-emergent adverse events, grade 3/4: Febrile neutropenia ([2]; all arms, N=52): 4 (7.7) n (%)
Treatment-emergent adverse events, grade 3/4: Fungal pneumonia ([2]; all arms, N=52): 4 (7.7) n (%)
Treatment-emergent adverse events, grade 3/4: Hypertension ([2]; all arms, N=52): 15 (28.8) n (%)
Treatment-emergent adverse events, grade 3/4: Hypokalemia ([2]; all arms, N=52): 8 (15.4) n (%)
Treatment-emergent adverse events, grade 3/4: Hypophosphatemia ([2]; all arms, N=52): 6 (11.5) n (%)
Treatment-emergent adverse events, grade 3/4: Hypotension ([2]; all arms, N=52): 3 (5.8) n (%)
Treatment-emergent adverse events, grade 3/4: Pneumonia ([2]; all arms, N=52): 4 (7.7) n (%)
Treatment-emergent adverse events, grade 3/4: Proteinuria ([2]; all arms, N=52): 4 (7.7) n (%)
Treatment-emergent adverse events, grade 3/4: Sepsis ([2]; all arms, N=52): 3 (5.8) n (%)
DLTs ([2]; arm A, PO once weekly monotherapy, 640 mg, 6 patients): Grade 3 pancreatitis ^a
recommended phase 2 dose (RPTD) ([2]; arm A, oral monotherapy once weekly): 540 mg
DLTs ([2]; arm B, 320 or 480 mg twice weekly): No DLTs
recommended phase 2 dose (RPTD) ([2]; arm B, oral monotherapy twice weekly): 480 mg
DLTs ([2]; arm D, IV once weekly, 32 mg): No DLTs
association between ilorasertib dose and cell cycle arrest [3]: No association
increase in the number of cells with 4N DNA and polyploidy ([3]; 9 patients with sufficient cycling cells at baseline): ≥ 2 fold
increase in PlGF ([4]; after the first dose, dose range 10 to 690 mg): ≥ 2 fold
relationship between dose and the magnitude of change in PlGF [4]: no apparent relationship
patients with a best response of stable disease ([5]; 52 patients): Twelve
patients with an objective response ([5]; AML patients, among 52 patients): 3
patients with CR with incomplete blood count recovery (CRi) ([5]; AML, arm A, 640 mg, end of cycle 1): 1
patients with complete response (CR) ([5]; AML, arm A, 690 mg, end of cycle 8): 1
patients with partial response ([5]; AML, arm B, 480 mg, end of cycle 2): 1

— publication PMC5563391 (Investigational new drugs, 2015)
